Assay results as given in ChEMBL document CHEMBL1143002, “Discovery and structure-activity relationships of piperidinone- and piperidine-constrained phenethylamines as novel, potent, and selective dipeptidyl peptidase IV inhibitors” (J Med Chem, 2007).

What was measured:
[1] = test system: Rattus norvegicus; assay: AUC in rat at 5 mg/kg, po; format: ADME, organism-based, Plasma; set-up: dose 5 mg/kg, route oral; settings: in vivo
Summary of the method: (§1)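 Rats (n = 6) dosed at 5 mg/kg by iv and po routes. Plasma clearance and steady-state volume of distribution were taken from iv dosing. Cmax (maximal concentration) and terminal half-life were taken from oral dosing. AUC and oral bioavailability (F) are also reported.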

[2] = Plasma clearance in rat at 5 mg/kg, iv; format: ADME, organism-based; set-up: dose 5 mg/kg, route intravenous; summary of the method: as §1
[3] = Oral bioavailability in rat at 5 mg/kg, po; format: ADME, organism-based; settings: in vivo; summary of the method: as §1
[4] = Cmax in rat at 5 mg/kg, po; format: ADME, organism-based; set-up: dose 5 mg/kg, route oral; settings: in vivo; summary of the method: as §1
[5] = Half life in rat at 5 mg/kg, po; format: ADME, organism-based; set-up: dose 5 mg/kg, route oral; settings: in vivo; summary of the method: as §1
[6] = Volume of distribution at steady state in rat at 5 mg/kg, iv; format: ADME, organism-based; set-up: dose 5 mg/kg, route intravenous; settings: in vivo, read-out: Vss; summary of the method: as §1
[7] = biological target: Dipeptidyl peptidase 9 (Homo sapiens, UniProt Q86TI2); assay: Inhibition of DPP9
Sequence of Dipeptidyl peptidase 9 (Q86TI2 whole entry): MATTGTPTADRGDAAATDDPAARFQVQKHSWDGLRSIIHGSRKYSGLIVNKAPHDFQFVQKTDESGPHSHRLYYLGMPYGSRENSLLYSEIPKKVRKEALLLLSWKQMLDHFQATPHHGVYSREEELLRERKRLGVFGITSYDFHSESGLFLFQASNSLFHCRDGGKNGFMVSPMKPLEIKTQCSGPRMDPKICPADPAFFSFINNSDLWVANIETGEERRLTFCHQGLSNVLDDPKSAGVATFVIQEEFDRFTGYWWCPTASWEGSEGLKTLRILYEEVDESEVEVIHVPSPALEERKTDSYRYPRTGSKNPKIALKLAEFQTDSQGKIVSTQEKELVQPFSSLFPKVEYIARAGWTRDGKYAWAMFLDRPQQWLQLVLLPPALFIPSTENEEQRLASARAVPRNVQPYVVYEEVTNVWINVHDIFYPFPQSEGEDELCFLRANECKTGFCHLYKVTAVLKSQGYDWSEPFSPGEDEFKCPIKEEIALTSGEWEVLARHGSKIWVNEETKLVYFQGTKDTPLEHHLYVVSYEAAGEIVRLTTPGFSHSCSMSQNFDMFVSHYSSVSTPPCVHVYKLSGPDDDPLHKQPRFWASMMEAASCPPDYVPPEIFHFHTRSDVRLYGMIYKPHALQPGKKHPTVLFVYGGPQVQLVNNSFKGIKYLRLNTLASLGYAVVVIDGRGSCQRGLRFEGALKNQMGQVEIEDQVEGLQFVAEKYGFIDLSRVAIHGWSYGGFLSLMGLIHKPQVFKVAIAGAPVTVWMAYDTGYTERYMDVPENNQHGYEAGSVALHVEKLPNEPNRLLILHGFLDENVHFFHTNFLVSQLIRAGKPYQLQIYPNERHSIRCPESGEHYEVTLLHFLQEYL

[8] = biological target: Dipeptidyl peptidase 8 (Homo sapiens, UniProt Q6V1X1); assay: Inhibition of DPP8
Sequence of Dipeptidyl peptidase 8 (Q6V1X1 whole entry): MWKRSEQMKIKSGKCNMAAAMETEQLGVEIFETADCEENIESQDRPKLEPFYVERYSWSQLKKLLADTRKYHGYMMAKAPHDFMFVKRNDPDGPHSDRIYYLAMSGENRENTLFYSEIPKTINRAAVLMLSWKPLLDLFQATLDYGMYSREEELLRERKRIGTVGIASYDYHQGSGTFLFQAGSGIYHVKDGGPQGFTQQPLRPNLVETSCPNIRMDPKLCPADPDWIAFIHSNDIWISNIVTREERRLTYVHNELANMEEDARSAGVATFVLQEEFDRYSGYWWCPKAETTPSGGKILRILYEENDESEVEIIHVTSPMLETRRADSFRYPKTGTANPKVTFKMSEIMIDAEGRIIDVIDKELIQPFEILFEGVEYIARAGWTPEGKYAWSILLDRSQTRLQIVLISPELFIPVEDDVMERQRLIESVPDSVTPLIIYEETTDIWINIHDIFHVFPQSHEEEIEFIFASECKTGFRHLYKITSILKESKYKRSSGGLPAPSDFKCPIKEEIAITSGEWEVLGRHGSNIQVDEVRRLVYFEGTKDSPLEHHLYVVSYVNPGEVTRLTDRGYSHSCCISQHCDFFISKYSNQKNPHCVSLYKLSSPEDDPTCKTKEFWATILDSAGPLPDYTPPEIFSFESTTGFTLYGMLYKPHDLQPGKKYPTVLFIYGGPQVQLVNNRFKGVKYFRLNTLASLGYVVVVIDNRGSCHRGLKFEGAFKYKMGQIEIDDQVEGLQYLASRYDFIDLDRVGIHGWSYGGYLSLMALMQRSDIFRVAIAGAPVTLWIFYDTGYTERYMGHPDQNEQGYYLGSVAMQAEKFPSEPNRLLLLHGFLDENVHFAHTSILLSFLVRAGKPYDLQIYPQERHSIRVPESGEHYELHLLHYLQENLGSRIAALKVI

| SMILES | AUC [1] | clearance [2] | bioavailability [3] | Cmax [4] | half-life [5] | Vd [6] | Ki [7] | Ki [8] |
| --- | --- | --- | --- | --- | --- | --- | --- | --- |
| Cl.N[C@H]1CN(CCc2ccc3c(c2)OCO3)C(=O)C[C@@H]1c1cc(F)c(F)cc1F | 223 ng·h/mL | 36.3 mL/min/kg | 9% | 192 ng/mL | 0.42 h | 1.04 L/kg | – | – |
| CS(=O)(=O)c1cccc(-c2cc(N3C[C@H](N)[C@@H](c4cc(F)c(F)cc4F)CC3=O)ncn2)c1 | 24400 ng·h/mL | 3.17 mL/min/kg | 90.3% | 2000 ng/mL | 7.8 h | 1.28 L/kg | > 30 µM | > 30 µM |
| CS(=O)(=O)c1cccc(CCN2C[C@H](N)[C@@H](c3cc(F)c(F)cc3F)CC2=O)c1 | 771 ng·h/mL | 30.2 mL/min/kg | 27.6% | 710 ng/mL | 1.8 h | 1.24 L/kg | – | – |
| N[C@H]1CN(c2cc(N3CC[C@@H](O)C3)ncn2)C(=O)C[C@@H]1c1cc(F)c(F)cc1F | – | – | – | – | – | – | – | > 30 µM |
